For data set [1], the target named is T1, Cannabinoid receptor 1 (Homo sapiens, UniProt P21554). The data set is described as follows: Displacement of 3[H]ligand from recombinant human CB1 receptor. Summed up: (§1)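 Radioligand displacement from human recombinant CB1 and CB2 protein by a [³H] ligand. Initial screen at two concentrations in duplicate, with values >100 nM estimated. Percent inhibition read at 100 nM. IC₅₀ taken from four-point concentration curves run in duplicate.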

A further data set deals with Cannabinoid receptor 2 (Homo sapiens, UniProt P34972). The data set is described as follows: Displacement of 3[H]ligand from recombinant human CB2 receptor. In outline:
as §1

The test system of data set [2] is MDCK. The data set is described as follows: (§2) Apparent permeability from basolateral to apical side in MDR expressing MDCK cells by LC-MS-MS analysis. The data set is classed as ADME, cell-based, Canis lupus familiaris. Conditions: dog, mdck. Summed up: (§3)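 Permeability measured across MDR-MDCK kidney cell monolayers, giving apparent permeability (Papp) in the apical-to-basolateral and basolateral-to-apical directions.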

Data set [3] relates to MDCK. Nature of the data set: (§4) Apparent permeability from apical to basolateral side in MDR expressing MDCK cells by LC-MS-MS analysis. The data set is classed as ADME, cell-based, Canis lupus familiaris. To be noted: dog, mdck. In outline: as §3
The test system of data set [4] is MDCK. Nature of the data set: Efflux ratio of permeability from […] in MDR expressing MDCK cells. Format: ADME, cell-based, Canis lupus familiaris. Conditions: dog, mdck.
A short description of data set [5]: Plasma concentration in chow fed mouse at 100 mg/kg, po for 3 days measured after 1 hr post last dose. Format: ADME, organism-based. The arrangement: dose 100 mg/kg, route oral. Summed up:
(§5)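 Chow-fed mice were dosed orally at 100 or 20 mg/kg for 3 consecutive days. Plasma and brain were taken 1 h after the last dose. Proteins were precipitated with 3× volume ice-cold acetonitrile containing internal standard, then centrifuged 15 min at 4 °C. Analysis by LC/MS/MS against calibrators in plasma or brain homogenate (1000 to 1.6 nM). Brain is given as ng/gm and also as % of plasma.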

The subject of a further data set is Brain. The data set is described as follows: Drug uptake in chow fed mouse brain assessed per gram of tissue at 100 mg/kg, po for 3 days measured 1 hr post last dose. Format: ADME, organism-based. The arrangement: dose 100 mg/kg, route oral. To be noted: in vivo. Summed up: as §5
In data set [6] the test system is Mus musculus. The data set is described as follows: In vivo receptor occupancy at CB1 receptor in mouse hippocampus assessed as inhibition of [3H]SR141716A binding at 3 mg/kg, po for 3 days measured after 1 hr post last dose. The data set is classed as functional. Summed up: (§6)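 Chow-fed mice dosed orally once daily at 3 or 30 mg/kg for 3 consecutive days, killed 1 h after the last dose. [3H]SR141716A was given by lateral tail-vein injection 30 min before euthanasia. Hippocampus, cerebellum and brain stem (reference region) were scintillation-counted as DPM/mg. Binding potential = (receptor − reference)/reference. Occupancy (%) = 100 × (vehicle BP − drug BP)/vehicle BP. 5 animals per dose.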

Data set [7] has as its system Mus musculus. The data set is described as follows: In vivo receptor occupancy at CB1 receptor in mouse hippocampus assessed as inhibition of [3H]SR141716A binding at 30 mg/kg, po for 3 days measured after 1 hr post last dose. Format: functional. In outline:
as §6

For data set [8], the system named is Mus musculus. Nature of the data set: In vivo receptor occupancy at CB1 receptor in mouse cerebellum assessed as inhibition of [3H]SR141716A binding at 3 mg/kg, po for 3 days measured after 1 hr post last dose. The data set is classed as functional. In outline:
as §6

Data set [9] relates to Mus musculus. Nature of the data set: Antidiabetic activity in high fat diet-fed diabetes mouse model assessed as reduction in glucose level at 20 mg/kg for 7 days by glucose tolerance test. Format: functional, organism-based. Further details: dose 20 mg/kg. In outline:
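Mice kept on high-fat diet for 14 weeks were given 20 mg/kg PO for seven days. They were then challenged with glucose at 2 g/kg body weight, and glucose elimination was followed.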

The subject of data set [10] is Mus musculus. The data set is described as follows: Antidiabetic activity in high fat diet-fed diabetes mouse model assessed as […] in insulin sensitivity at 20 mg/kg for 7 days by glucose tolerance test. The data set is classed as functional, organism-based. The arrangement: dose 20 mg/kg.
Data set [11] can be described thus: as §2. The data set is classed as ADME, cell-based, Canis lupus familiaris. To be noted: dog, MDCK-MDR1. Summed up: as §3
A short description of data set [12]: as §4. The data set is classed as ADME, cell-based, Canis lupus familiaris. To be noted: dog, MDCK-MDR1. In outline:
as §3

The subject of data set [13] is Mus musculus. The data set is described as follows: Antidyslipidemic activity in DIO mouse model assessed as reduction in terminal fasting triglyceride level at 3 to 30 mg/kg, po for 21 days. The data set is classed as functional. Further details: scale not given: the % may be the effect or the level left. Conditions: dose mg/kg 3-30. Summed up: (§7)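 Diet-induced obese mice dosed orally at 3, 10 and 30 mg/kg for 21 days alongside vehicle controls. Plasma triglycerides, ALT and terminal liver weight were measured at the end of dosing. p-values were given for each dose.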

Data set [14] deals with Mus musculus. Nature of the data set: Antidyslipidemic activity in DIO mouse model assessed as reduction in terminal liver weight at 3 to 30 mg/kg, po for 21 days. Format: functional. The arrangement: scale not given: the % may be the effect or the level left. To be noted: dose mg/kg 3-30. In outline: as §7
For data set [15], the system named is Mus musculus. The data set is described as follows: Antidyslipidemic activity in DIO mouse model assessed as reduction in terminal ALT level at 3 to 30 mg/kg, po for 21 days. Format: functional. The arrangement: scale not given: the % may be the effect or the level left. Conditions: dose mg/kg 3-30. Summed up:
as §7

Data set [16] has as its target T1, Cannabinoid receptor 1. The data set is described as follows: Inverse agonist activity against CB1 receptor expressed in human CHO cells assessed as effect on forskolin-stimulated cAMP level. Format: functional, cell-based. For orientation: Cyclic AMP is a second messenger, typically raised through Gs and lowered through Gi signalling.
Data set [17] relates to Mus musculus. Nature of the data set: Antidyslipidemic activity in DIO mouse model assessed as reduction in terminal fasting triglyceride level at 3 mg/kg, po for 21 days. The arrangement: scale not given: the % may be the effect or the level left. The data set is classed as functional. Summed up:
as §7

Data set [18] deals with Mus musculus. The data set is described as follows: Antidyslipidemic activity in DIO mouse model assessed as reduction in terminal fasting triglyceride level at 30 mg/kg, po for 21 days. The data set is classed as functional. The arrangement: scale not given: the % may be the effect or the level left. In outline:
as §7

Data set [19] deals with Cannabinoid receptor 1 (Mus musculus) (UniProt P47746). To be noted: Cerebellum, 30 mg/kg.
The nature of data set [20]: Plasma concentration in chow fed mouse at 20 mg/kg, po for 3 days measured after 1 hr post last dose. The data set is classed as ADME, organism-based. Further details: dose 20 mg/kg, route oral. In outline: as §5
The nature of data set [21]: Drug uptake in chow fed mouse brain at 20 mg/kg, po for 3 days measured after 1 hr post last dose. Format: ADME, organism-based. Further details: dose 20 mg/kg, route oral. Conditions: read-out: Drug uptake. In outline: as §5

Calls of active or inactive are those of the source. No cut-off for these calls is given here.

Chain of Cannabinoid receptor 2 (P34972 whole entry): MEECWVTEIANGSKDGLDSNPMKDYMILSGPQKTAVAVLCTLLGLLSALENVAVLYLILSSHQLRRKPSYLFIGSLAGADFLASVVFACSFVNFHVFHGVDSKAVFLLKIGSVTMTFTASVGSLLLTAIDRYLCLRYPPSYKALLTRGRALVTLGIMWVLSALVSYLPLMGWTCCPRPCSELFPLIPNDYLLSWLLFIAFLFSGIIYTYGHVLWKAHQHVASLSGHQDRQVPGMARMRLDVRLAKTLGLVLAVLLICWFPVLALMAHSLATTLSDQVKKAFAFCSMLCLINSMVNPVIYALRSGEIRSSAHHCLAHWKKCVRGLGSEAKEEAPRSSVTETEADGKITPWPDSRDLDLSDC
T1 sequence (P21554 whole entry): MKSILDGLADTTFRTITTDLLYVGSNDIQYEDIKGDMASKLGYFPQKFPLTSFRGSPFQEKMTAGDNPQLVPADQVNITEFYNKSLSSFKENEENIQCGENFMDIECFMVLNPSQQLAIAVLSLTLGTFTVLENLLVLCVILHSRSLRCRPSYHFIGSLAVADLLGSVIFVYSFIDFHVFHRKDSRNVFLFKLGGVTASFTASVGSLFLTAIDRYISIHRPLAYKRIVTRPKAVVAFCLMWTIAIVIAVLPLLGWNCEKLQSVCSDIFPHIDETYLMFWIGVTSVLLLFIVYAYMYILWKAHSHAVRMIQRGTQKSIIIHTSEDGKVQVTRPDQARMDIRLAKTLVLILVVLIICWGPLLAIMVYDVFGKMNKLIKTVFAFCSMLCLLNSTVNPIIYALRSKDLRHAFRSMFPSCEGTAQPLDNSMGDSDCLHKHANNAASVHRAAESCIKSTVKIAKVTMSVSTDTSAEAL
Chain of Cannabinoid receptor 1 (Mus musculus) (P47746 whole entry): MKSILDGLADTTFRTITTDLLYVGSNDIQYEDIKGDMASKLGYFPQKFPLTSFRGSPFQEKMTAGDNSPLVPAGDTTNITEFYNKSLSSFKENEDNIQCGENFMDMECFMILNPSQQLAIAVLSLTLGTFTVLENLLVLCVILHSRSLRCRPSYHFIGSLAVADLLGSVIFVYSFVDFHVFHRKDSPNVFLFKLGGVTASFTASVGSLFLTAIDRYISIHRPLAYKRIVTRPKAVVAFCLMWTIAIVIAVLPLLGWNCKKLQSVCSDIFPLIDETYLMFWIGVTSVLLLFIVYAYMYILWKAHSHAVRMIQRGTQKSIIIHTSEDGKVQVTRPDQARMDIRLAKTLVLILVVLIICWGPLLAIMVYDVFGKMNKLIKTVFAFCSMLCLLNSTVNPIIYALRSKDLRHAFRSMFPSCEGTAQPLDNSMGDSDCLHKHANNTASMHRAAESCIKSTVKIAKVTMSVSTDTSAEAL

For orientation: IC50 means the concentration that inhibits the measured activity by half. Regarding `NC(=O)CNC(=O)CN/C(=N\S(=O)(=O)c1ccc(Cl)cc1)N1CC(c2ccccc2)C(c2ccc(Cl)cc2)=N1` (stereo not drawn), the IC50 on Cannabinoid receptor 1 [1] is 25 nM; at Cannabinoid receptor 2, more than 5000 nM. In addition, the figures for the Papp in the data set on MDCK [2] and in the data set with MDCK [3] were 22.3 ×10⁻⁶ cm/s and 0.2 ucm/s, respectively. Moreover, in the data set on MDCK [4], the Ratio is 112.

In the case of `NC(=O)CN=C(NS(=O)(=O)c1ccc(Cl)cc1)N1CC(c2ccccc2)C(c2ccc(Cl)cc2)=N1` (single isomer, unassigned; enantiomer 1), the results for the IC50 at Cannabinoid receptor 1 [1] and on Cannabinoid receptor 2 were 32 nM and more than 5000 nM, respectively. The molecule also registered a concentration at 1 h in data set [5] of 16700 ng/mL. The Drug uptake in the data set with Brain turned out to be 685 ng/g. Also, the Occ in the data set with Mus musculus [6] worked out at 10%; with Mus musculus [7] it was 3%; with Mus musculus [8] it was 0%.

In the case of `NC(=O)CN/C(=N\S(=O)(=O)c1ccc(Cl)cc1)N1CC(c2ccccc2)C(c2ccc(Cl)cc2)=N1` (racemic) [listing 1 of 2 here], the result in the data set on Mus musculus [9] and in the data set on Mus musculus [10] was Active.

As usually defined, the Papp B→A is how fast a substance crosses the layer from the basolateral side. Usually Papp A→B stands for the apparent permeability from the apical to the basolateral side of a cell layer. For `NC(=O)CN/C(=N\S(=O)(=O)c1ccc(Cl)cc1)N1CC(c2ccccc2)C(c2ccc(Cl)cc2)=N1` (racemic) [listing 2 of 2 here], the IC50 stood at 18 nM at Cannabinoid receptor 1 [1], 5000 nM at Cannabinoid receptor 2 and 18 nM on Cannabinoid receptor 1 [16]. Besides, the basolateral-to-apical permeability (Papp B→A) in [11] amounted to 60.5 ×10⁻⁶ cm/s. Besides, the Papp A→B in [12] came out at 1.8 ×10⁻⁶ cm/s. The Activity in the data set with Mus musculus [13] worked out at 26%; in the data set with Mus musculus [14], 17%; in the data set with Mus musculus [15], 49%.

Take `CN/C(=N\S(=O)(=O)c1ccc(Cl)cc1)N1CC(c2ccccc2)C(c2ccc(Cl)cc2)=N1` (racemic) [RAC-IBIPINABANT]: the Occ came to 15% with Mus musculus [6], 100% in the data set with Mus musculus [7], 15% in the data set with Mus musculus [8] and 102% in data set [19]. The Activity in the data set on Mus musculus [17] amounted to 22%; with Mus musculus [18] it was 19%; with Mus musculus [14], 25%; with Mus musculus [15] it was 56%.

Consider `CNC(=NS(=O)(=O)c1ccc(Cl)cc1)N1CC(c2ccccc2)C(c2ccc(Cl)cc2)=N1` (racemic) [RAC-IBIPINABANT], for which the Papp B→A in data set [11] stood at 10 ×10⁻⁶ cm/s. Further, the Papp A→B in [12] was 9.45 ×10⁻⁶ cm/s. The concentration at 1 h in [5] is 5130 ng/mL. In the data set on Brain, this molecule had a Drug uptake of 2080 ng/g.

As to `CC(C)[C@H](N/C(=N\S(=O)(=O)c1ccc(Cl)cc1)N1CC(c2ccccc2)C(c2ccc(Cl)cc2)=N1)C(N)=O` (stereo partly drawn), the concentration for half-maximal inhibition (IC50) is 2 nM on Cannabinoid receptor 1 [1] and more than 1000 nM at Cannabinoid receptor 2. In data set [11], the Papp B→A was 16.6 ×10⁻⁶ cm/s. Further, the Papp A→B in data set [12] was determined as 1.08 ×10⁻⁶ cm/s. Also, in [5], the concentration at 1 h is 3850 ng/mL. For the same molecule, the Drug uptake result with Brain (BLD = below limit of detection) is listed as “BLD”.

As for `Cc1c(C(=O)NN2CCCCC2)nn(-c2ccc(Cl)cc2Cl)c1-c1ccc(Cl)cc1` [RIMONABANT], the concentration at 1 h in [20] stood at 1200 ng/mL; in data set [21] it was 1080 ng/g. Also, the Occ with Mus musculus [6] was 10%; with Mus musculus [7] it was 100%; in the data set with Mus musculus [8], 12%; in data set [19], 87%. The result in the data set on Mus musculus [9] and with Mus musculus [10] was Active.

The values above are taken from ChEMBL document CHEMBL2150881, “JD-5006 and JD-5037: peripherally restricted (PR) cannabinoid-1 receptor blockers related to SLV-319 (Ibipinabant) as metabolic disorder therapeutics devoid of CNS liabilities” (Bioorg Med Chem Lett, 2012).
